# Screens deposited in PubChem BioAssay by several laboratories.
# WT yeast gro inh = growth inhibition of WT strain, primary screen, mitochondrial fusion inhibitor project, WT and mutant strains, chemical genetic; AID 1362, 2008; 2.1% of 190,000 active; mitochondrial fusion phenotypic screen; inhibition, % at 10 µM; in the data active means inhibition above about 58%; tested in S. cerevisiae
# MPTP inh = mitochondrial permeability transition pore inhibitors, primary screen, biochemical, isolated mouse mitochondria, absorbance; 1.4% of 360,000 active; Ca2+ swelling absorbance, 30 min; inhibition, % at 10 µM;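 active means inhibition of 50% or more, scaled per plate between neutral and stimulator controls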;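 further: 0% = DMSO wells given calcium and 100% = 1 mM EGTA wells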
# GRIN3A LBD mod = binders of NR3A ligand-binding domain, primary screen, biophysical, differential scanning fluorimetry, uHTS; 2.5% of 340,000 active; AID 1259313, 2017; NR3A LBD differential scanning fluorimetry, Tm shift; 0% = protein alone, 100% = glycine-bound protein; Tm shift relative to glycine control, % at 25 µM; Glutamate receptor ionotropic, NMDA 3A (GRIN3A) ligand-binding domain;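 active means melting temperature shift of at least 10% of the positive control shift, at one fixed dose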
# TbMetRS inhib = T. brucei MetRS inhibitors, primary screen, biochemical, luminescence. inhibition, % at 11.9 µM. 0.4% of 360,000 active. purified T. brucei MetRS, ATP depletion, Kinase-Glo luminescence;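 active means inhibition above a per-plate cutoff of the control wells' mean inhibition plus 3 SD, cut at about 5.5% in these data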;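 further: 0% = DMSO wells median and 100% = median of wells with control inhibitor compound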
#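 assay system = parasite MetRS enzyme | timing = 15 min preincubation, 2 h reaction, all 25 °C | evaluation = percent inhibition relative to median high and low control wells | medium = HEPES buffer containing pyrophosphatase, BSA, spermine, DTT | compound = single dose, 11.9 µM final nominal, 0.9% final DMSO | detection = Kinase-Glo luminescence, ATP depletion format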
# CHOP inh = inhibitors of CHOP promoter induction, primary screen, cell-based, unfolded protein response, luciferase reporter | CHO-K1 CHOP-promoter luciferase, tunicamycin-induced, 15-18 h | inhibition, % at 10 µM | 3.8% of 220,000 active | AID 2732, 2010;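 active means compounds that reduced the stress-induced luciferase reporter signal by more than about 70% of percent inhibition, limit read from the data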;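 further: 0% = tunicamycin plus vehicle and 100% = wells without tunicamycin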
# EBV gp42 inh = Epstein-Barr virus gp42 inhibitors, primary screen, biochemical, uHTS, fluorescence polarization; Fluorescence polarization binding assay, mP read-out; inhibition, % (tested at 21.74 µM); 0.42% of 220,000 active; AID 1085, 2008; in the data active means inhibition above about 50%
# Target sequence (Q1HVG2 whole entry, looked up): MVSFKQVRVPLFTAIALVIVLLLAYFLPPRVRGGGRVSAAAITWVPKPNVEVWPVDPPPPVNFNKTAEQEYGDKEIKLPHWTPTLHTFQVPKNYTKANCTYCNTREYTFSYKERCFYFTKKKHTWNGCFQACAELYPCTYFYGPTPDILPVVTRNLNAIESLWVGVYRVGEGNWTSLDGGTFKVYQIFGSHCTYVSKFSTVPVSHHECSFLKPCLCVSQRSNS
# The depositor's hits bear a star; . = no result given. This is a sample that favours compounds with a hit; in the whole collection about 6.4% have one here.
SMILES,WT yeast gro inh,MPTP inh,GRIN3A LBD mod,TbMetRS inhib,CHOP inh,EBV gp42 inh
CC(=O)c1c(C)[nH]c(C(=O)CN2C(=O)NC(C)(c3ccc4c(c3)OCCO4)C2=O)c1C (stereo not drawn),.,-2,32*,0,.,.
Cc1cc2c(cc1C)NC(c1c(C)n(C)n(-c3ccccc3)c1=O)C1=C(CC(C)(C)CC1=O)N2 (stereo not drawn),40,0,-4,-2,-25,85*
COc1ccc(NC(=S)N(CCC(C)C)C2CCN(C(C)C)CC2)cc1,.,0,0,-1,.,.
CN(C)CCCN1c2ccccc2Sc2ccc3ccccc3c21,.,3,-1,0,.,.
Cc1ccc(CN2C(=O)CCC2C(=O)NC2CCCC2)cc1 (stereo not drawn),-9,-2,1,0,26,-6
CCc1ccccc1NC(=O)CCCN1C(=O)c2cccnc2C1=O,.,0,-3,-1,.,.
CCOc1ccc(Nc2nc(NCc3ccco3)nc(N)c2[N+](=O)[O-])cc1,.,2,12*,0,0,-10
COc1cc(-c2nc(CCNC(=O)c3ccco3)cs2)cc(OC)c1OC,.,0,0,0,.,.
NC(=O)c1ccsc1NC(=O)COC(=O)c1ccccn1,.,-1,0,0,.,.
CCN(CC)c1cc(Cl)c2nonc2c1N,.,3,1,0,14,-10
O=C(Cn1c(=O)oc2cc(S(=O)(=O)N3CCCC3)ccc21)N1CCc2ccccc2C1,-5,0,-2,0,85*,-15
FC(F)(F)c1nnc2c(Sc3ccc(Cl)cc3)nc3ccccc3n12,-13,1,-3,-1,71*,-14
CC(=O)c1ccc(NC(=O)c2ccc3nc(-c4ccco4)c(-c4ccco4)nc3c2)cc1,3,1,-8,0,-44,99*
COc1ccc2oc(=N)c(C(=O)NCc3ccccc3)cc2c1,.,2,2,0,.,.
CCN(CC(=O)Nc1ccccc1OC)C(=O)C1CCC1,.,-1,2,0,.,.
COc1cccc(-c2nc(OC(C)C)c3ccccc3n2)c1,61*,1,-1,0,16,13
C=CCNC(=O)c1onc(CSc2nc3ccccc3[nH]2)c1C(=O)NCC=C,.,2,3,0,.,.
CCCCNC(=S)N(C)/N=C/c1ccc(F)cc1,44,2,-7,0,41,4
COc1ccc(-c2noc(N3CCC(C(=O)NCCCN4CC(C)CC(C)C4)CC3)n2)cc1 (stereo not drawn),.,0,2,0,.,.
CC(C)(C)NC(=O)C1CCC(CNS(=O)(=O)c2cccc3nsnc23)CC1 (stereo not drawn),.,0,10*,-1,.,.
O=C(Nc1ccc(NC(=O)c2ccco2)cc1)c1ccco1,.,1,5,0,.,.
Cc1cccc(C(=O)Nc2ccc(S(=O)(=O)Nc3nc(C)cc(C)n3)cc2)c1,.,0,13*,-1,.,.
C(=N\N1CCOCC1)/c1nc(-c2ccccc2)n2ccccc12,-9,2,0,0,7,62*
CC(C)(C)C1CCc2[nH]c3ccccc3c(=O)c2C1 (stereo not drawn),82*,-4,-2,1,-21,-9
Clc1ccccc1N=Nc1ccccn1,.,0,13*,0,.,.
SMILES,WT yeast gro inh,MPTP inh,GRIN3A LBD mod,TbMetRS inhib,CHOP inh,EBV gp42 inh
Cc1ccc2oc(Nc3nc(-c4ccccc4)cc(=O)[nH]3)nc2c1,-5,.,-4,.,101*,-4
Cc1cccc(-c2nc(=S)c3c(o2)CCCC3)c1,.,-2,2,-1,77*,-1
CC1CCCC(NC(=O)COc2ncnc3ccccc23)C1C (stereo not drawn),.,0,-1,0,.,.
CC1C(=O)N(Cc2cn(CC3CCCCC3)nn2)CCS(=O)(=O)N1Cc1ccc(-c2ccc(Cl)cc2)cc1 (stereo not drawn),.,0,.,0,.,.
Cc1ccc(OCCSc2nc3ncnc(N)c3[nH]2)cc1,18,0,-1,1,22,-4
CC1CCN(C(=O)CNS(=O)(=O)c2ccc(Br)s2)CC1,12,-1,5,-1,26,0
COc1ccc(/C=N\NS(=O)(=O)c2ccc(Br)cc2)cc1COc1ccccc1[N+](=O)[O-],-13,-1,25*,-1,-7,-15
O=C1CC(N2CCC(c3nc4ccccc4o3)CC2)C(=O)N1c1ccc(F)cc1 (stereo not drawn),.,0,2,0,4,-11
CCOC(=O)c1sc(Nc2ccc(Br)cc2)nc1C,.,30,14*,0,2,4
COc1cc(NC(=O)c2cccc(F)c2)ccc1NC(=O)c1cc2ccccc2o1,.,1,36*,-1,.,.
O=C(Nc1cccc(C(F)(F)F)c1)c1cc2ncc(Br)cn2n1,6,1,-2,-1,79*,18
O=C(Nc1ccc(-c2csc(-c3ccccc3)n2)cc1)c1ccccc1,-2,2,13*,-2,28,-10
Cc1[nH]c(=S)[nH]c(=O)c1CCC1OCCO1,.,0,14*,-1,-7,-26
CC1CCCN(CCOCCOc2ccc(Br)cc2Cl)C1 (stereo not drawn),40,3,0,1,7,10
O=C1OCCN1C(=O)[C@H]1[C@H](c2ccc([N+](=O)[O-])cc2)C(c2ccc(F)cc2)=NN1c1ccc(Br)cc1,.,2,13*,-2,.,.
CN(C)CCNC(=O)Cn1c(=O)c2cccn2c2ccc(F)cc21,.,2,2,-1,.,.
CCn1cc(C(=O)NC(=S)Nc2sc3c(c2C(=O)OC)CCCCCC3)cn1,-7,1,-3,0,78*,-16
CCOc1c(O)ccc(/C=C2\SC(=S)NC2=O)c1[N+](=O)[O-],-13,-1,6,0,-7,-31
O=C(CCCN1C(=O)/C(=C/c2ccccc2)SC1=S)Nc1cccc(O)c1,30,10,12*,0,67,-7
COc1ccc(CCNC(=S)Nc2ccccc2C)cc1,1,-6,3,-1,12,-9
